# Source: PubChem BioAssay (Broad Institute)
# The list is not random: actives were taken first. Their share in the collection is about 2%.
# CDK5 inh: inhibitors of human CDK5/p35 kinase; AID 488839; Recombinant CDK5/p35, ADP-Glo luminescence, 60 min; 0.01% of 330,000 active; Q00535+Q15078; inhibition, % at 10 µM;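 active means highest replicate inhibition of at least 50% and at least 75% of replicates reaching 50%; inconclusive means only one of the two criteria met; inactive means both criteria failed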;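 further: plate controls were DMSO neutral control for no effect and GW8510 at 10 µM for full effect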
# Target sequence (Q00535 whole entry, looked up): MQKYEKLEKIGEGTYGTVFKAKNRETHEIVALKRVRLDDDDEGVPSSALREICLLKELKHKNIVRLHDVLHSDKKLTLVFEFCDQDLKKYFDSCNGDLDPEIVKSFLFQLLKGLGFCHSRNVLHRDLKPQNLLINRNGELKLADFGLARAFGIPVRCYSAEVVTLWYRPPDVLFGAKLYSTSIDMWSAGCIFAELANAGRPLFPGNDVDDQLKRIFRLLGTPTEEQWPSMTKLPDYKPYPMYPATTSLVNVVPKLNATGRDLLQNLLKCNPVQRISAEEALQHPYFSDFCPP
# Target sequence (Q15078 whole entry, looked up): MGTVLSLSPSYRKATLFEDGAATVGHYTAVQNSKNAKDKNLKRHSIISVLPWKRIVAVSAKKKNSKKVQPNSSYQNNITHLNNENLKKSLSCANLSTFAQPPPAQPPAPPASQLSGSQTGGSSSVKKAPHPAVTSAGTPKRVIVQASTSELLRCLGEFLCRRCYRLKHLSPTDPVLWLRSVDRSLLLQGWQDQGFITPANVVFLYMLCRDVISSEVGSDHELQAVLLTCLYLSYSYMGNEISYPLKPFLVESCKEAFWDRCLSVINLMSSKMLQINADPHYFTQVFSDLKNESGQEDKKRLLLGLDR
# dFosB act: enhances mouse delta FosB homodimer DNA binding; P13346; AID 493131; activation, % at 25 µM; 0.99% of 340,000 active; purified delta FosB, TAMRA-CDK5 oligo fluorescence polarization; percent of positive-control signal above neutral wells;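 active means mean activation above about 17%, with every replicate also reaching it, limit read from the data, passing the limit was not always enough; inconclusive means only one of the two conditions met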
# S100A4 MyoIIA: S100A4-myosin IIA interaction inhibition; inhibition, % at 10.7 µM; S100A4/TAMRA-MyoIIA peptide fluorescence polarization; P26447; 0.14% of 360,000 active; AID 652163;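 active means mean inhibition of at least 70% across replicates, with every replicate also reaching that level; inconclusive means mean inhibition reaches 70% but some replicates fall short; inactive means mean inhibition below 70%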
# Target sequence (P26447 whole entry, looked up): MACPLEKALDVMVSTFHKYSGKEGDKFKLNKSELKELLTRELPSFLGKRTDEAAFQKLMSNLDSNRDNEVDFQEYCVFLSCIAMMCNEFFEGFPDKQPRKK
#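 System – human S100A4 monomer protein, biochemical binding assay · Buffer or medium – Calcium-containing HEPES buffer, pH 7.2 · Timing – 5 min between mix addition and reading · Also added – TAMRA-labelled myosin IIA heavy-chain peptide probe, 5 nM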
# CAL PDZ FP-1: inhibitors of human CAL PDZ peptide binding | Q9HD26 | purified CAL PDZ, TMR-peptide fluorescence polarization, 1 h | inhibition, % at 20 µM | 0.02% of 330,000 active;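 active means highest replicate inhibition of at least 40%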;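 further: plate controls were DMSO neutral control wells for no effect and unlabeled competitor peptide control wells for full effect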
#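 Material – purified CerCALP PDZ construct · Detection – FP readout, S and P plane fluorescence · Measure – percent inhibition from loss of millipolarization · Controls – unlabelled peptide for full inhibition, DMSO wells as neutral · Probe or stimulus – TMR-labelled reporter peptide T*-PRC34 bound in PDZ groove · Times – 1 h at RT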
# CAL PDZ FP-2: blocks peptide binding to the human CAL PDZ domain. Q9HD26. purified CAL PDZ, TMR-peptide fluorescence polarization, 1 h. 0.92% of 300,000 active. inhibition, % at 24.9 µM. AID 602252;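 active means mean inhibition of at least 30% with at least half of replicates also reaching 30%; inconclusive means no clear call, values can overlap the other calls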;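 further: 0% = DMSO neutral control and 100% = excess unlabeled competitor peptide PRC23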
# C2C12 statin: suppression of simvastatin myotoxicity; C2C12 myotubes + simvastatin, ATP luminescence, 48 h; scaled: DMSO 0, geranylgeraniol control 100; rescue of ATP level, % at 7.49 µM; 0.78% of 330,000 active;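 active means mean ATP rescue above about 67%, or every replicate alone reaching that limit, limit read from the data, passing the limit was not always enough; inconclusive means no clear call, values can overlap the other calls; inactive means mean under the limit and some replicate under it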;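 further: myotubes were challenged with 10 µM simvastatin during compound exposure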
# * marks the source's active call; other numbers are inactive results; u = inconclusive; x = no result shown; + = active, no number.
SMILES,CDK5 inh,dFosB act,S100A4 MyoIIA,CAL PDZ FP-1,CAL PDZ FP-2,C2C12 statin
COc1ccc(-c2cc(OC)c3ccccc3n2)cc1,1.2,-22.8,x,-1.9,-9.7,x
COc1ccc(N2Nc3n[nH]c(N)c3N2)cc1,1.7,-7.0,x,0.3,-0.8,106.2*
Cc1csc(NC(=O)c2ccc(Br)s2)n1,-0.4,-9.4,-18.5,-1.4,-4.4,4.4
CC(C)C(=O)OC/C(O)=C(\C#N)c1nc2ccccc2[nH]1,-1.4,-1.4,2.4,0.4,-2.1,-6.2
C[C@H]1CN([C@@H](C)CO)S(=O)(=O)c2ccc(Br)cc2O[C@@H]1CN(C)C(=O)Cc1ccccc1,x,x,1.3,x,x,-14.8
Cc1ccc(NS(=O)(=O)c2ccc(Cl)c(N=Nc3c(O)[nH]c(=O)[nH]c3=O)c2)cc1Cl,-0.9,-8.5,5.2,-0.1,30.6*,-8.5
Cc1cc(NC(=O)C2(C)CCN2C(C)C)c2ccccc2n1 (stereo unspecified),x,x,2.9,x,x,-1.8
Cc1cccc(-n2cnc3c(sc4nc(N5CCOCC5)c5c(c43)CCCC5)c2=O)c1,1.1,-5.0,3.6,-2.8,60.0*,x
O=c1c2cc(Br)ccc2[nH]c(=S)n1Cc1cccnc1,-0.3,42.9*,x,-2.7,0.3,x
Cc1cc(/C=C(\C#N)C(=O)O)c(C)n1-c1ccc(Br)cc1,-0.7,-2.1,0.3,-2.2,+,-9.4
O=C(NCC(=O)N1CCN(S(=O)(=O)c2ccccc2)CC1)c1ccc2ccccc2c1,0.9,-8.5,-2.5,-1.5,-4.0,-6.9
Cc1ccc(S(=O)(=O)N2CCCSCC2)cc1,0.6,1.0,x,0.2,-3.6,113.9*
Cc1ccc(S(=O)(=O)N2CCN(C(=O)N(C)C)CC2)cc1,0.5,-0.2,3.9,67.1*,-5.1,x
c1ccc2c(c1)CNC1(CCCCC1)C2,0.0,1.8,x,-0.2,-0.6,107.2*
CCCNC(=O)N1[C@H](CO)[C@@H]2c3ccccc3N(C(=O)c3ccc(F)cc3)C[C@@H]21,x,x,124.3*,x,x,6.4
O=C(Nc1ccc(S(=O)(=O)N2CCCC2)cc1)c1ccc2c(=O)n3c(nc2c1)CCCCC3,-0.9,-9.7,x,-1.4,-7.4,x
Cc1ccc(SCc2c(C(=O)N/N=C/c3ccoc3)nnn2-c2nonc2N)cc1,-1.3,-14.2,3.0,-2.3,-3.4,9.0
COc1ccc2c3c(cccc13)C(=O)CC2,1.6,-90.7,166.1*,3.0,10.5,x
COc1ccc(C(=O)CCN2CCc3cc(OC)c(OC)cc3C2)cc1,0.0,-3.7,-9.8,0.3,4.3,x
Cc1cc(Cl)c(S(=O)(=O)N2CC(C)OC(C)C2)cc1OCC(N)=O (stereo unspecified),-0.7,-0.6,x,-2.2,-0.5,135.5*
CC1(C)C2CC=C(/C=N/NC(=O)c3ccc(O)cc3)C1C2 (stereo unspecified),0.4,-15.6,x,-1.8,77.9*,x
CC1CCCCN1C(=O)COc1ccc(F)cc1 (stereo unspecified),1.1,-3.4,2.3,-1.1,44.1*,x
N#CCCN1CCNCC1,0.7,-0.2,x,0.0,-2.6,131.9*
COc1ccc(NC(=O)Nc2ccc3c(c2)CC(=O)N([C@@H](C)CO)C[C@@H](C)[C@@H](CN(C)C(=O)Nc2cccc4ccccc24)O3)cc1,x,x,x,x,x,-11.8
Oc1ccc(Cl)cc1C1=NNC(c2cccs2)C1 (stereo unspecified),1.5,-9.5,-2.1,-2.8,-8.4,148.6*
SMILES,CDK5 inh,dFosB act,S100A4 MyoIIA,CAL PDZ FP-1,CAL PDZ FP-2,C2C12 statin
CCOc1nc(OCC)c2cnn(C)c2n1,1.9,-4.2,1.6,-0.5,0.3,-6.1
O=C(CS(=O)(=O)c1ccccc1)Nc1ncc([N+](=O)[O-])s1,0.6,-5.4,-7.6,-0.8,x,1.2
COc1ccccc1N1CCN(/N=C\c2cccnc2)CC1,1.0,-14.6,4.0,-0.2,5.4,0.1
COc1cccc(OC)c1C(=O)N1CCN(S(=O)(=O)c2ccc(C)cc2)CC1,1.2,4.9,x,-1.0,-4.1,126.1*
COc1ccc(N(C(=O)c2ccn[nH]2)C(C(=O)NC(C)(C)C)c2ccc(F)cc2)cc1 (stereo unspecified),-1.3,-6.3,x,0.4,0.2,88.0*
O=C(NC1CCCCC1)C(c1ccc(O)c(O)c1)N(C(=O)Cn1nnc2ccccc21)c1cccc(O)c1 (stereo unspecified),2.3,32.0*,-4.0,0.2,-1.5,x
CCCS(=O)(=O)N1CCN(Cc2ccccc2[N+](=O)[O-])CC1,1.8,-0.3,-0.1,-0.6,-4.0,-6.2
Cc1nn(C)c(C)c1NC(=O)CSc1nc(-c2ccccc2F)nc2c1cnn2-c1ccccc1,1.5,-2.1,-2.4,-0.5,3.4,0.9
Cn1cc(Cl)c(C(=O)Nc2nc3ccc([N+](=O)[O-])cc3s2)n1,0.1,2.7,2.3,-1.9,-1.9,x
COC(=O)c1cc(OC)c(OC)cc1NC(=O)CN1C(=O)c2ccccc2C1=O,-1.3,1.7,-5.2,-1.3,-2.5,-0.6
Cc1cc(N2CCN(c3ccccc3)CC2)n2nnnc2n1,-2.2,-3.5,x,-0.5,-2.4,149.3*
CNC(=O)c1ccc(NC(=O)CCc2c(C)noc2C)cc1,-0.9,3.7,-5.0,0.6,-6.5,-5.1
C=CCNC(=O)NC(=O)c1csc([N+](=O)[O-])c1,0.6,-11.1,-2.5,-1.4,4.2,x
O=C(Nc1cccc(S(=O)(=O)N2CCOCC2)c1)c1cnn2c(C(F)F)cc(-c3ccccc3)nc12,-0.8,7.2,-2.8,0.0,x,x
COc1ccc2nc(C)cc(Nc3ccc(N4CCOCC4)cc3)c2c1,0.4,30.2*,x,-0.4,-0.6,-23.2
CN1c2ccc(-c3ccccc3)cc2[C@H]2[C@H](CCN2S(=O)(=O)c2ccccc2F)[C@H]1CO,x,x,-7.8,x,x,-3.6
Cc1c(C(=O)Oc2cccc3cccnc23)oc2ccccc12,-0.2,-7.9,-2.8,-0.3,39.4*,-5.0
CCOC(=O)c1c(NC(=O)COC(=O)c2cnccn2)sc(C(=O)NC)c1C,0.1,39.1*,-6.2,-0.3,-2.8,-3.1
CO[C@@H]1CN(C)C(=O)c2ccc(NS(=O)(=O)c3cn(C)cn3)cc2OC[C@@H](C)N(Cc2cccc(Cl)c2)C[C@H]1C,x,x,3.5,x,x,12.6
CCN(CC)c1ccc(C(=O)NC(=S)N2CCN(Cc3ccc4c(c3)OCO4)CC2)cc1,-0.3,-2.4,13.1,-2.8,-1.1,x
O=C(N/N=C/c1ccccc1)c1ccco1,0.6,-5.3,-1.0,-0.5,-2.6,-1.1
